Compound activity: PubChem BioAssay, several laboratories
TbHK1 inh: blocks Trypanosoma brucei hexokinase 1 activity; actives 0.11% (n = 220,000); inhibition, % at 10 µM; AID 1430; recombinant TbHK1, G6PDH-coupled NADH A340;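 active means inhibition of 50% or more in the single-dose primary screen; inactive means inhibition below 50%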
PfG6PD inh: PfG6PD (Plasmodium falciparum) enzyme inhibition; actives 0.78% (n = 350,000); PfGluPho enzyme, NADPH resazurin-diaphorase fluorescence; inhibition, % at 20 µM;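 active means inhibition reaching at least a set limit at 20 µM in the primary screen, cut at about 59% in these data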;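 further: 0% = DMSO wells with substrate and 100% = DMSO wells lacking glucose-6-phosphate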
EP2 modulator: modulates human prostaglandin E2 receptor EP2 signaling; EP2-expressing cells, cAMP HTRF FRET, PGE2 co-stimulation; induction, % at 25 µM; actives 0.83% (n = 260,000); P43116;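 active means compounds whose cAMP rise, as percent of the full-agonist control response, exceeds 60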;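 further: rat C6 glioma line stably carrying human EP2 under a CMV promoter; the protocol text gives 20 µM as final concentration; 100% = response of wells given 1 µM PGE2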
PGE2 EP2 inh: EP2 receptor (human) inhibition; P43116; actives 0.52% (n = 260,000); inhibition, % at 25 µM; C6 glioma cells expressing human EP2, cAMP TR-FRET; cells stimulated with saturating PGE2;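 active means percent inhibition above 40 after rounding to a whole number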;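 further: rat C6 glioma host cells with rolipram phosphodiesterase inhibitor present; the protocol text gives 20 µM as final concentration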
PHOSPHO1 block: inhibitors of human PHOSPHO1 phosphatase | Q8TCT1 | recombinant PHOSPHO1, absorbance phosphatase assay | inhibition, % at 13.3 µM | actives 1.1% (n = 290,000); in the data active means inhibition above about 60%
Target sequence (Q8TCT1 whole entry, looked up): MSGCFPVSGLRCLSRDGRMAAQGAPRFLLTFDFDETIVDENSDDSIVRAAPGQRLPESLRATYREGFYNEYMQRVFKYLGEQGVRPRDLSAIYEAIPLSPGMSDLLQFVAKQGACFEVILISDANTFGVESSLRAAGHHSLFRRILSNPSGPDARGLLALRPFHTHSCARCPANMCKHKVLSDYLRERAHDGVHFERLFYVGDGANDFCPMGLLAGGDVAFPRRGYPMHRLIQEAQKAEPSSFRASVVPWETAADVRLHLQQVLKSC
HKDC1 inh: HKDC1 (human) hexokinase inhibition. recombinant HKDC1, G6PDH/diaphorase resazurin coupled fluorescence. Q2TB90. actives 0.16% (n = 340,000). inhibition, % at 20 µM;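 active means inhibition above about 35% when tested at 20 µM, limit read from the data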;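 further: plate controls were DMSO wells with enzyme for no effect and DMSO wells lacking enzyme for full effect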
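Material – in-house recombinant HK5 (HKDC1) enzyme · Quantity – HKDC1 at 5 µg/mL · Buffer or medium – pH 8.0 Tris buffer with 10 mM MgCl2 · Reagent – glucose with 1 mM ATP · Dosing – single 20 µM dose · Times – reaction time 90 min, room temperature, protected from light · Technique – resorufin fluorescence at 613 nm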
* hit, by the source's call; nt = no result given. Hits are enriched below; roughly 2.5% of the tested compounds scored in any of these assays.

SMILES	TbHK1 inh	PfG6PD inh	EP2 modulator	PGE2 EP2 inh	PHOSPHO1 block	HKDC1 inh
CC1(C)Oc2ccc(S(=O)(=O)N3CCN(C(=O)c4ccco4)CC3)cc2NC1=O	nt	nt	-54	9	nt	nt
CC1=C(C#N)c2nc(N)c(C#N)c(C)c2/C1=C\c1ccc(N(C)C)cc1	nt	nt	-25	14	nt	nt
O=C(NCCN1CCCC1)c1cccc(Cl)c1	0	-1	11	8	60*	-6
O=C(c1nccs1)C1CCN(C(=O)Cc2ccsc2)CC1	nt	nt	-66	nt	nt	nt
Cc1ccc(CSc2sc(C(=O)c3ccccc3)c(N)c2C#N)cc1	17	22	44	10	97*	-4
Cc1cccc(/C=N/NC(=O)NC2CCCCC2)c1	36	-8	63*	6	-16	-7
Cc1cc(NC(=O)CSc2nnc(-c3cccnc3)n2N)no1	-10	7	-2	16	74*	-5
O=C(c1ccc2c(=O)n(C3CCCC3)c(=S)[nH]c2c1)N1CCc2ccccc21	5	-1	0	4	63*	0
COc1cc2oc(=O)c(Br)c(C)c2c(OC)c1OC	-36	10	44	44*	-4	0
O=c1[nH]c2ccc(NS(=O)(=O)c3ccc4ccccc4c3)cc2[nH]1	11	42	-62	4	43	5
Cc1ccc(O)c(C2=Nc3ccccc3N=C(c3ccco3)C2)c1	-11	14	63*	17	23	0
C=CCc1cccc2cc(C(=O)Nc3cccc(C(=O)O)c3)c(=O)oc12	-22	-1	100*	5	9	1
O=C(O)COc1ccccc1C(Nc1cccnc1)c1cc(Cl)c2cccnc2c1O (stereo not drawn)	14	1	49	3	84*	8
Cc1cccnc1-n1c(C)cc(CN(CCO)Cc2cccnc2)c1C	nt	nt	-32	8	nt	nt
C[C@H](NC(=O)c1ccc(Cl)c(Cl)c1)c1ccc(-c2ccccc2)cc1	nt	nt	-41	55*	nt	nt
O=C(Cc1ccccc1F)Nc1ccccc1N1CCCC1	nt	-4	nt	nt	15	2
CCCC(c1nnnn1C(C)(C)C)N(Cc1ccccc1)Cc1cc2ccc(C)cc2[nH]c1=O (stereo not drawn)	nt	nt	37	17	nt	nt
CN1CCc2c(sc(/N=C/c3c[nH]c4ccccc34)c2C#N)C1	-15	29	-24	12	20	4
O=S(=O)(c1ccccc1)N1c2cc(Cl)ccc2Oc2nc3ccccc3nc21	-5	22	61*	8	4	-1
Cc1sc2c(c1C)C(=O)NC(c1ccccc1F)N2 (stereo not drawn)	-17	75*	-9	11	-117	-10
N#CCCN(C(=O)c1ccc2c(=O)n3c(nc2c1)CCCCC3)c1ccccc1	nt	7	nt	nt	64*	-3
CCc1ccc(OCC(=O)c2c(O)c3ccccc3oc2=O)cc1	-7	-21	-35	6	12	15
COCCn1nnnc1C(c1cc2cc(C)c(C)cc2[nH]c1=O)N1CCN(c2ccc(F)cc2)CC1 (stereo not drawn)	nt	nt	-4	3	nt	nt
CCN(CC)CC[n+]1ccc2c(C)c3[nH]c4ccccc4c3c(C)c2c1	nt	nt	-41	58*	nt	nt
COc1ccc(-c2nc(NC(=O)c3[nH]c(C)c(C(C)=O)c3C)sc2C)cc1	-6	21	-64	100*	-1	-1
SMILES	TbHK1 inh	PfG6PD inh	EP2 modulator	PGE2 EP2 inh	PHOSPHO1 block	HKDC1 inh
Cc1ccc(CNC(=O)c2ccc(CN3CCOCC3)cc2)cc1	-6	4	1	2	84*	-5
O=C(Nc1ccccc1Oc1ccccc1)C1CCCC1	7	-13	61*	7	-14	14
Clc1nssc1=Nc1ccccc1	2	77*	-93	7	97*	-19
COc1ccc2nc(Cl)cc(Cl)c2c1	-2	4	-23	6	28	1
CCOc1ccccc1NC(=O)CSc1nc(-c2ccccc2)nc2ccccc12	nt	nt	61*	6	nt	nt
Clc1ccc2ncc(-c3nnnn3-c3ccccc3)c(-c3ccccc3)c2c1	-2	26	7	7	26	4
COc1cccc(C(NC(=O)N(C(C)C)C(C)C)c2nccn2C)c1OC (stereo not drawn)	nt	nt	-11	9	nt	nt
CCNC(=S)N(CCCN(CC)CC)Cc1cc2cc(C)cc(C)c2[nH]c1=O	nt	nt	-9	5	nt	nt
